Rows were chosen to be rich in hits. Some 2.1% of all compounds tested hit in one or more screens of this group.
APJ agonist – agonists of human apelin receptor APJ, primary screen, CHO-K1 cells, PathHunter beta-arrestin, luminescence | P35414 | activation, % at 20 µM | 0% DMSO wells, 100% apelin | 0.11% of 330,000 active | AID 2520, 2010;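 active means activation more than six SD over the plate average, tested at 20 µM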;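 further: 0% = DMSO alone and 100% = apelin-13 at 10 nM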
Target sequence (P35414 whole entry, looked up): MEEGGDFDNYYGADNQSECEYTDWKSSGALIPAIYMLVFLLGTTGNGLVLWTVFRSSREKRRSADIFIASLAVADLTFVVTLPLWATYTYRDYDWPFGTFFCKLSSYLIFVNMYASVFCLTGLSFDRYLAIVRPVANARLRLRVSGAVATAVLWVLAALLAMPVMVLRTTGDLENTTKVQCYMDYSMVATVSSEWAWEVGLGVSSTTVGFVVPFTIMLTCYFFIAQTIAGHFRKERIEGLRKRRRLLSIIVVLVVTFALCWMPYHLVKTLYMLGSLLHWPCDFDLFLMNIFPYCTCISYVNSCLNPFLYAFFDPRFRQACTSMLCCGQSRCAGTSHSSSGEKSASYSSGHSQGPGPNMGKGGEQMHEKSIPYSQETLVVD
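Test system – PathHunter CHO-K1 APJ (AGTRL-1) beta-arrestin reporter cells · Input – 1000 cells/well · Compound – single test compound dose, 20 µM final, 1% DMSO · Times – compound stimulation 90 min at 25 °C, detection 60 min · Technique – beta-gal luminescence · Read-out basis – APJ–arrestin association signal · Control set – negative DMSO alone, positive Apelin-13 at 10 nM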
EBI2 antag – EBI2 receptor antagonists, beta-arrestin recruitment, primary screen, cell-based, luminescence, 7a,25-OHC stimulation, uHTS | G-protein coupled receptor 183 (Homo sapiens), P32249 | inhibition, % at 5 µM | 7a,25-OHC stimulated | 0.81% of 360,000 active; in the data active means inhibition above about 38%;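 further: enzyme fragment complementation signal reports receptor beta-arrestin coupling in cells; 0% = agonist plus DMSO wells and 100% = wells without agonist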
m5-HT2A agonist – mouse Htr2a agonists via beta-arrestin recruitment, primary screen, cell-based, luminescence; 5-hydroxytryptamine receptor 2A (Mus musculus), P35363; CHO-K1 mHTR2A beta-arrestin complementation; percent of 30 µM serotonin response; activation, % at 7.6 µM; 0.66% of 360,000 active; AID 624169, 2012;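 active means activation above a run cutoff, the mean activation of all tested compounds plus 3 SD, cut at about 14% in these data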;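 further: 0% = plate median of compound wells and 100% = 30 µM serotonin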
APJ antagonist – antagonists of human apelin receptor APJ, primary screen, CHO-K1 cells, beta-arrestin complementation, luminescence. 0.32% of 330,000 active. P35414. inhibition, % at 20 µM. AID 2521, 2010;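 active means inhibition above about 40% at 20 µM, limit read from the data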;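 further: cells challenged with 10 nM apelin-13 agonist together with compound; plate controls were apelin-13 plus DMSO wells for no effect and DMSO wells lacking apelin-13 for full effect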
CCR6 antagonist – CCR6 receptor antagonists, primary screen, cell-based, CHO-K1, luminescence, beta-arrestin, uHTS; C-C chemokine receptor type 6 (Homo sapiens), P51684; CHO-K1 CCR6 PathHunter beta-arrestin, CCL20-stimulated; inhibition, % at 20 µM; 0.49% of 340,000 active;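 active means compounds whose inhibition of the agonist-driven luminescence signal at 20 µM reaches about 50%, limit read from the data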;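 further: cells stimulated with CCL20 at 14 nM final; plate controls were DMSO with CCL20 for no effect and DMSO without agonist for full effect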
CXCR6 block – CXCR6 receptor inhibitors, primary screen, cell-based, beta-arrestin, luminescence, CHO-K1 PathHunter, 1536-well; C-X-C chemokine receptor type 6 (Homo sapiens), O00574; AID 602244, 2012; inhibition, % at 20 µM; 0.36% of 360,000 active; in the data active means inhibition above about 34%, passing the limit was not always enough;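 further: antagonist mode with CXCL16 agonist at 10 nM final; 0% = 10 nM CXCL16 with DMSO and 100% = unstimulated wells without agonist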
EBI2 conf – EBI2 antagonist hit retest, beta-arrestin, confirmation, cell-based, single concentration, luminescence, 7a,25-OHC stimulation. shares compounds with EBI2 antag. 7a,25-OHC antagonism. inhibition, % at 5 µM. 29% of 2,400 active. AID 651997, 2013;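 active means inhibition of at least 50%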
EBI2 agonist – EBI2 agonist activity of antagonist hits, confirmation, counter-screen for EBI2 antagonist project, cell-based, single concentration, agonist mode, luminescence | shares compounds with EBI2 antag | EBI2-expressing cells, 60 min; 0% vehicle, 100% 7α,25-dihydroxycholesterol control | activation, % at 5 µM | 2,400 tested, under 10 active | AID 652000, 2013;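 active means activation of at least 50%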
bGal cs – E. coli beta-galactosidase enzyme inhibition, confirmation, counter-screen for EBI2 antagonist project, biochemical, luminescence, single concentration; shares compounds with EBI2 antag; purified beta-galactosidase, luminescent Galacton Star, 15 min; inhibition, % at 5 µM; 1% of 2,400 active; AID 652176, 2013;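 active means replicate-average signal at least 3 plate SD below neutral wells, shown as high inhibition, flagging enzyme-inhibiting false positives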;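 further: 0% = DMSO wells with enzyme and 100% = wells lacking enzyme; higher means stronger loss of beta-gal luminescence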
Starred values were filed as active, the others as inactive; . = not tested or not shown.

SMILES | APJ agonist | EBI2 antag | m5-HT2A agonist | APJ antagonist | CCR6 antagonist | CXCR6 block | EBI2 conf | EBI2 agonist | bGal cs
COc1ccc(-n2c(Cc3cccn3C)nnc2SCC(=O)Nc2cccc(C)c2C)cc1 | -3 | 49* | -1 | 7 | 5 | 5 | 25 | -2 | -8
O=C(COc1ccc2ccc(=O)oc2c1)Nc1nccs1 | 3 | -9 | -2 | -6 | -1 | -17 | . | . | .
CC1=NN(c2ccc(Cl)cc2)C(=O)C1C(c1ccccc1O)c1c(C)[nH]n(-c2ccc(Cl)cc2)c1=O (configuration not stated) | 0 | 65* | -4 | 3 | -3 | 25 | 35 | 1 | -7
O=[N+]([O-])c1ccc2c(c1)CCN2 | . | -4 | 3 | . | 8 | -13 | . | . | .
O=C(c1ccc(F)cc1)N1CCN(S(=O)(=O)c2ccc3c(c2)OCCO3)CC1 | . | 8 | 2 | . | . | 1 | . | . | .
Clc1ccc2[nH]cc(-c3nnnn3-c3ccc4ccccc4c3)c2c1 | 7 | 45* | -5 | -3 | 8 | -8 | 30 | 2 | 5
CCN(CC)C(=O)C1CCN(C(=O)c2oc3ccc(C)cc3c2C)CC1 | 6 | 80* | 7 | 9 | 1 | -2 | 57* | 3 | 6
CSc1ccc(C2=CC(=O)C[C@H](c3ccc4c(c3)OCO4)C2)cc1 | -4 | 41* | -1 | 0 | 11 | 2 | 28 | -1 | -4
CC(CN1CCOCC1)OC(=O)/C=C/c1ccccc1 (configuration not stated) | -2 | -2 | -3 | -4 | 6 | 4 | . | . | .
Cc1ccccc1NC(=S)N1CCN(C(=O)c2ccco2)CC1 | -3 | -10 | 3 | 0 | -8 | 4 | . | . | .
O=c1oc2ccccc2c(NCc2ccccc2F)c1[N+](=O)[O-] | -2 | -11 | -1 | -17 | 13 | 14 | . | . | .
CC(=O)c1ccc(OCCCC(=O)N2CCN(S(=O)(=O)c3cccs3)CC2)cc1 | 7 | 49* | 0 | -2 | 5 | -4 | 48 | -1 | -14
CN1CCN(C(c2ccc(C(F)(F)F)cc2)c2cc(Cl)c3cccnc3c2O)CC1 (configuration not stated) | -3 | . | . | 13 | . | . | . | . | .
COc1ccc(N(CC(=O)NCCSc2ccccc2)S(=O)(=O)c2ccccc2)cc1OC | 1 | 48* | -3 | -5 | 16 | -15 | 27 | 1 | 0
O=C(c1ccc(Br)cc1)N1CCN(S(=O)(=O)c2ccccc2)CC1 | 0 | 47* | -2 | -3 | 20 | 0 | 39 | 0 | -12
CC1(C(=O)Nc2ccc(F)c(Cl)c2)Cc2c(-c3cccc(C(F)(F)F)c3)ccnc2O1 (configuration not stated) | . | -18 | -2 | . | . | 6 | . | . | .
NC(=O)[C@@H]1CC2(CC(c3cccc(NC(=O)COc4ccc(Cl)cc4)c3)=NO2)CN1C(=O)COc1ccc(Cl)cc1 (some centres not stated) | 16 | 53* | 0 | -5 | 1 | 8 | 24 | -1 | -18
c1cnc2ccc3ncccc3c2c1 | -1 | -8 | -2 | -3 | -3 | -9 | . | . | .
C=CCC1(CC=C)CCCN1C(=O)C1CCC(=O)N(CCc2ccc(Cl)cc2)C1 (configuration not stated) | -7 | 79* | -4 | 9 | 5 | 1 | 41 | -2 | -6
CSc1ccc(CCNC(=O)c2ccc(CS(=O)Cc3ccc(Cl)cc3)o2)cc1 (configuration not stated) | 5 | 54* | -2 | 5 | 17 | -16 | 7 | 0 | -12
CC(c1ccco1)N(C(=O)c1ccccc1NS(=O)(=O)c1ccc(Cl)c([N+](=O)[O-])c1)c1ccccn1 (configuration not stated) | -1 | -2 | 8 | -7 | 10 | 13 | . | . | .
COc1cc(/C=C2/C(=O)NN(c3ccc(Cl)cc3)C2=O)cc(Br)c1O | -6 | -9 | -1 | 24 | 25 | 26 | . | . | .
COc1ccc(/C=N/n2cnnc2)cc1Br | 3 | 3 | -3 | 22 | -6 | -6 | . | . | .
O=C(Nc1ccccc1)c1cnc2n(c1=O)CCS2 | -3 | -12 | 3 | -51 | 7 | 6 | . | . | .
CCOC(=O)C1CCN(C(=O)/C=C/c2ccc(OC)cc2)CC1 | -1 | 87* | 0 | -5 | 3 | -3 | 75* | 0 | -5
SMILES | APJ agonist | EBI2 antag | m5-HT2A agonist | APJ antagonist | CCR6 antagonist | CXCR6 block | EBI2 conf | EBI2 agonist | bGal cs
O=c1cc(CSc2ccc(Cl)cc2)nc(-c2ccccc2)[nH]1 | -1 | -5 | 2 | -4 | 3 | -9 | . | . | .
Cc1nc(CS(=O)(=O)c2ccccc2)cc(Sc2ccc(Cl)cc2)n1 | -1 | 46* | 1 | -4 | 26 | -1 | 29 | -1 | -11
CN(CCOc1ccc(Cl)cc1)C(=O)C1CCN(C(=O)c2ccc(Cl)cc2)CC1 | 4 | 74* | 5 | 8 | 19 | 9 | 40 | 0 | 4
NS(=O)(=O)c1ccc(CNS(=O)(=O)c2ccc3ccccc3c2)cc1 | 1 | -1 | -5 | 23 | 17 | 0 | . | . | .
Cc1ccc(/C=C/C(=O)NCCCc2ccccc2)cc1 | -1 | 49* | -1 | 15 | 22 | 12 | 39 | -1 | -2
Brc1ccc(-c2nnc3sc(CN4CCN(c5ccccc5)CC4)cn23)cc1 | 2 | 75* | 1 | -12 | -7 | -2 | 39 | 1 | 8
COc1ccccc1N1CCN(C(=O)c2cc3c(C)nc4ccccc4c3o2)CC1 | 7 | 74* | -7 | -40 | -15 | -12 | 53* | 2 | 3
CCOc1ccccc1N(CC(=O)NC1CCCCC1)C(=O)CNC(=O)c1ccco1 | -2 | -13 | 0 | 11 | -1 | -1 | . | . | .
Cc1ccc(-n2nnnc2-c2cnc3ccc(Cl)cc3c2-c2ccccc2)cc1 | -5 | 15 | -1 | -3 | 14 | 4 | . | . | .
